The source of these data is ChEMBL document CHEMBL1275272, “Synthesis, characterization and antimicrobial activity of some disubstituted 1,3,4-oxadiazoles carrying 2-(aryloxymethyl)phenyl moiety” (2010).

What is called MIC is the lowest concentration that inhibits growth of the organism. Lower therefore signals inhibition by little substance.

Type in all cases: functional
The test system of assay [1] is Trichophyton mentagrophytes. The assay can be described thus: Antifungal activity against Trichophyton mentagrophytes after 16 to 18 hrs by serial dilution method. The note with it: for MIC: Trichophyton mentagrophytes.
For assay [2], the system named is Klebsiella pneumoniae. The assay can be described thus: Antibacterial activity against Klebsiella pneumoniae after 16 to 18 hrs by serial dilution method. The conditions noted are these: for MIC: Klebsiella pneumoniae.
Assay [3] has as its system Aspergillus flavus. The assay can be described thus: Antifungal activity against Aspergillus flavus after 16 to 18 hrs by serial dilution method. The conditions noted are these: for MIC: Aspergillus flavus. The method in brief: (§1)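 The test compound was dissolved in DMF and serially diluted. A standard drop of the prepared microbial culture was added to each dilution, and tubes were incubated at 37 °C for 16–18 h. MIC was taken as the highest dilution that stayed clear with no visible turbidity.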

Assay [4] deals with Pseudomonas aeruginosa. In words: Antibacterial activity against Pseudomonas aeruginosa after 16 to 18 hrs by serial dilution method. The note with it: for MIC: Pseudomonas aeruginosa. The method, boiled down:
as §1

Assay [5] concerns Aspergillus fumigatus. In words: Antifungal activity against Aspergillus fumigatus after 16 to 18 hrs by serial dilution method. The note with it: for MIC: Aspergillus fumigatus.
Assay [6] concerns Staphylococcus aureus. In words: Antibacterial activity against Staphylococcus aureus after 16 to 18 hrs by serial dilution method. The note with it: for MIC: Staphylococcus aureus. The method in brief: as §1
For assay [7], the system named is Talaromyces marneffei. The assay can be described thus: Antifungal activity against Penicillium marneffei after 16 to 18 hrs by serial dilution method. The conditions noted are these: for MIC: Talaromyces marneffei. The method, boiled down:
as §1

Assay [8] has as its system Escherichia coli. In words: Antibacterial activity against Escherichia coli after 16 to 18 hrs by serial dilution method. The conditions noted are these: for MIC: Escherichia coli. The method, boiled down: as §1

Molecules are shown by their SMILES. In brackets after ≈: the same amount, converted by molar mass.

On to `Cc1cccc(OCc2ccccc2-c2nn(CNc3cc(C)ccc3Cl)c(=S)o2)c1`, for which the “inhibition zone (IZ)” value in assay [1], in assay [2], in assay [3], in assay [4], in assay [5] and in assay [6] was less than 10 mm throughout. The “inhibition zone (IZ)” value in assay [7] and in assay [8] was less than 10 mm throughout. Also, the MIC in assay [1], in assay [2], in assay [3], in assay [4], in assay [5] and in assay [6] was 25 µg/mL (≈ 55.3 µM) throughout. In addition, the MIC in assay [7] and in assay [8] was 25 µg/mL (≈ 55.3 µM) in each case.

In the case of `Cc1ccc(OCc2ccccc2-c2nn(CNc3cc(C)ccc3Cl)c(=S)o2)cc1`, the “inhibition zone (IZ)” value in assay [1], in assay [2], in assay [3], in assay [4], in assay [5] and in assay [6] was less than 10 mm in each case. The “inhibition zone (IZ)” value in assay [7] and in assay [8] was less than 10 mm each time. Also, the MIC in assay [1], in assay [2], in assay [3], in assay [4], in assay [5] and in assay [6] was 25 µg/mL (≈ 55.3 µM) each time. Also, the MIC in assay [7] and in assay [8] was 25 µg/mL (≈ 55.3 µM) throughout.

Regarding `Cc1ccc(Cl)c(NCn2nc(-c3ccccc3COc3ccc(Cl)cc3)oc2=S)c1`, the “inhibition zone (IZ)” value in assay [1], in assay [2], in assay [3], in assay [4], in assay [5] and in assay [6] was less than 10 mm in each case. The “inhibition zone (IZ)” value in assay [7] and in assay [8] was less than 10 mm in each case. Also, the MIC in assay [1], in assay [2], in assay [3], in assay [4], in assay [5] and in assay [6] was 25 µg/mL (≈ 52.9 µM) throughout. Besides, the MIC in assay [7] and in assay [8] was 25 µg/mL (≈ 52.9 µM) throughout.

Turning to `CCSc1nnc(-c2ccccc2COc2ccccc2C)o1`, the “inhibition zone (IZ)” value in assay [1], in assay [2], in assay [3], in assay [4], in assay [5] and in assay [6] was less than 10 mm in each case. Moreover, the “inhibition zone (IZ)” value in assay [7] and in assay [8] was less than 10 mm each time. The MIC in assay [1], in assay [2], in assay [3], in assay [4], in assay [5] and in assay [6] was 25 µg/mL (≈ 76.6 µM) in each case. For the same molecule, the MIC in assay [7] and in assay [8] was 25 µg/mL (≈ 76.6 µM) each time.

As to `CCSc1nnc(-c2ccccc2COc2cccc(C)c2)o1`, the “inhibition zone (IZ)” value in assay [1], in assay [2], in assay [3], in assay [4], in assay [5] and in assay [6] was less than 10 mm throughout. Further, the “inhibition zone (IZ)” value in assay [7] and in assay [8] was less than 10 mm in each case. For the same molecule, the MIC in assay [1], in assay [2], in assay [3], in assay [4], in assay [5] and in assay [6] was 25 µg/mL (≈ 76.6 µM) each time. In addition, the MIC in assay [7] and in assay [8] was 25 µg/mL (≈ 76.6 µM) throughout.
